According to ChEMBL document CHEMBL1773037, “Evaluation of superior BACE1 cleavage sequences containing unnatural amino acids” (Bioorg Med Chem, 2011):
Active and inactive are the calls of the source. No cut-off for these calls is given here. Starred links: 1 amine or outer side, 2 acyl side, 3 side chain; linkers in the order of their positions; H or OH if unused. Non-standard residues stand in square brackets, D forms with d. Residues, ends and D or L forms follow the SMILES beside them. X1 = O=C(O)[C@@H]1Cc2ccccc2CN1[C@H](N[*:1])C(=O)[*:2]; 2Thi = N[C@@H](Cc1cccs1)C(=O)O; Cit = NC(=O)NCCC[C@H](N)C(=O)O; Phg = N[C@H](C(=O)O)c1ccccc1; Tle = CC(C)(C)[C@H](N)C(=O)O; Nva = CCC[C@H](N)C(=O)O; Abu = CC[C@H](N)C(=O)O

Legend:
[1] = molecular target: Beta-secretase 1 (Homo sapiens) (UniProt P56817); assay: Activity of recombinant BACE assessed as substrate cleavage at 300 uM after 3 hrs by HPLC analysis
Beta-secretase 1 (Homo sapiens), sequence (P56817 whole entry): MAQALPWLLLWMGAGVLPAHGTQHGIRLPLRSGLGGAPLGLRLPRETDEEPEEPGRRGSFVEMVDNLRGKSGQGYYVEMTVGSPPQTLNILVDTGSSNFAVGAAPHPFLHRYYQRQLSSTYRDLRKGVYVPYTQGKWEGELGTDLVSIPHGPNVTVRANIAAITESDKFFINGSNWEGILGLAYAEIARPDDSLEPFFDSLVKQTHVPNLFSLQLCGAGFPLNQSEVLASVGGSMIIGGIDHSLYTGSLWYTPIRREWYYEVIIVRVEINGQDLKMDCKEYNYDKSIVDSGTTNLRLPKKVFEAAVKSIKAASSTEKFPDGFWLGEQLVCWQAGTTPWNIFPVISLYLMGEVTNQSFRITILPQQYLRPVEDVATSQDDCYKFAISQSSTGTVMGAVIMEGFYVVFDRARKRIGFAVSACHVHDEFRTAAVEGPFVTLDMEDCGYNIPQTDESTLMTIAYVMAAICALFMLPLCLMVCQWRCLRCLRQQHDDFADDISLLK
Summary of the method: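 Individually synthesized, purified substrates at 300 µM in 40 mM AcONa buffer, pH 4.5, 37 °C. rBACE1 used at 60 nM (P1, P4 substrates), 30 nM (P2, P3 substrates) or 10 nM (P1' substrates and the dodecapeptide). Aliquots taken at 0, 1 and 3 h, quenched with 7 M GuHCl, and the decrease in each substrate peak monitored by HPLC.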

[2] = molecular target: Beta-secretase 1 (Homo sapiens) (UniProt P56817); assay: Activity of recombinant BACE assessed as retention time of substrate by HPLC method

| Structure (SMILES) | Activity [1] | retention time [2] [h] |
| --- | --- | --- |
| CCC[C@H](NC(=O)[C@H](CC(C)C)NC(=O)[C@H](CC(N)=O)NC(=O)[C@@H](NC(=O)[C@H](CCC(=O)O)NC(=O)[C@H](CO)NC(=O)[C@@H](N)[C@@H](C)CC)C(C)C)C(=O)N[C@@H](C)C(=O)N[C@@H](CCC(=O)O)C(=O)N[C@@H](Cc1ccccc1)C(=O)N[C@@H](CCCNC(=N)N)C(=O)N[C@@H](Cc1cnc[nH]1)C(N)=O (H-ISEVNL[Nva]AEFRH-NH2) | Active | 0.622 |
| CC[C@H](C)[C@H](N)C(=O)N[C@@H](CO)C(=O)N[C@@H](CCC(=O)O)C(=O)N[C@H](C(=O)N[C@@H](Cc1cccs1)C(=O)N[C@@H](CC(C)C)C(=O)N[C@@H](CC(=O)O)C(=O)N[C@@H](C)C(=O)N[C@@H](CCC(=O)O)C(=O)N[C@@H](Cc1ccccc1)C(=O)N[C@@H](CCCNC(=N)N)C(=O)N[C@@H](Cc1cnc[nH]1)C(N)=O)C(C)C (H-ISEV[2Thi]LDAEFRH-NH2) | Active | 0.551 |
| CCC[C@H](NC(=O)[C@@H](NC(=O)[C@H](CCC(=O)O)NC(=O)[C@H](CO)NC(=O)[C@@H](N)[C@@H](C)CC)C(C)C)C(=O)N[C@@H](CC(C)C)C(=O)N[C@@H](CC(=O)O)C(=O)N[C@@H](C)C(=O)N[C@@H](CCC(=O)O)C(=O)N[C@@H](Cc1ccccc1)C(=O)N[C@@H](CCCNC(=N)N)C(=O)N[C@@H](Cc1cnc[nH]1)C(N)=O (H-ISEV[Nva]LDAEFRH-NH2) | Active | 0.521 |
| CCC[C@H](NC(=O)[C@H](CCC(=O)O)NC(=O)[C@H](CO)NC(=O)[C@@H](N)[C@@H](C)CC)C(=O)N[C@@H](CC(N)=O)C(=O)N[C@@H](CC(C)C)C(=O)N[C@@H](CC(=O)O)C(=O)N[C@@H](C)C(=O)N[C@@H](CCC(=O)O)C(=O)N[C@@H](Cc1ccccc1)C(=O)N[C@@H](CCCNC(=N)N)C(=O)N[C@@H](Cc1cnc[nH]1)C(N)=O (H-ISE[Nva]NLDAEFRH-NH2) | Active | 0.496 |
| CC[C@H](C)[C@H](N)C(=O)N[C@@H](CO)C(=O)N[C@@H](CCC(=O)O)C(=O)N[C@H](C(=O)N[C@@H](CC(=O)O)C(=O)N[C@@H](CC(C)C)C(=O)N[C@@H](CC(=O)O)C(=O)N[C@@H](C)C(=O)N[C@@H](CCC(=O)O)C(=O)N[C@@H](Cc1ccccc1)C(=O)N[C@@H](CCCNC(=N)N)C(=O)N[C@@H](Cc1cnc[nH]1)C(N)=O)C(C)C (H-ISEVDLDAEFRH-NH2) | Active | 0.49 |
| CC[C@H](C)[C@H](N)C(=O)N[C@@H](CO)C(=O)N[C@@H](CCC(=O)O)C(=O)N[C@H](C(=O)N[C@@H](CC(N)=O)C(=O)N[C@@H](Cc1ccccc1)C(=O)N[C@@H](CC(=O)O)C(=O)N[C@@H](C)C(=O)N[C@@H](CCC(=O)O)C(=O)N[C@@H](Cc1ccccc1)C(=O)N[C@@H](CCCNC(=N)N)C(=O)N[C@@H](Cc1cnc[nH]1)C(N)=O)C(C)C (H-ISEVNFDAEFRH-NH2) | 50% | 0.502 |
| CC[C@H](C)[C@H](N)C(=O)N[C@@H](CO)C(=O)N[C@@H](CCC(=O)O)C(=O)N[C@H](C(=O)N[C@@H](CC(N)=O)C(=O)N[C@@H](CC(C)C)C(=O)N[C@@H](CC(=O)O)C(=O)N[C@@H](C)C(=O)N[C@@H](CCC(=O)O)C(=O)N[C@@H](Cc1ccccc1)C(=O)N[C@@H](CCCNC(=N)N)C(=O)N[C@@H](Cc1cnc[nH]1)C(N)=O)[C@@H](C)CC (H-ISEINLDAEFRH-NH2) | Active | 0.517 |
| CC[C@H](C)[C@H](N)C(=O)N[C@@H](CO)C(=O)N[C@@H](CCC(=O)O)C(=O)N[C@@H](CCCNC(N)=O)C(=O)N[C@@H](CC(N)=O)C(=O)N[C@@H](CC(C)C)C(=O)N[C@@H](CC(=O)O)C(=O)N[C@@H](C)C(=O)N[C@@H](CCC(=O)O)C(=O)N[C@@H](Cc1ccccc1)C(=O)N[C@@H](CCCNC(=N)N)C(=O)N[C@@H](Cc1cnc[nH]1)C(N)=O (H-ISE[Cit]NLDAEFRH-NH2) |  | 0.438 |
| CC[C@H](C)[C@H](N)C(=O)N[C@@H](CO)C(=O)N[C@@H](CCCNC(N)=O)C(=O)N[C@H](C(=O)N[C@@H](CC(N)=O)C(=O)N[C@@H](CC(C)C)C(=O)N[C@@H](CC(=O)O)C(=O)N[C@@H](C)C(=O)N[C@@H](CCC(=O)O)C(=O)N[C@@H](Cc1ccccc1)C(=O)N[C@@H](CCCNC(=N)N)C(=O)N[C@@H](Cc1cnc[nH]1)C(N)=O)C(C)C (H-IS[Cit]VNLDAEFRH-NH2) | Active | 0.474 |
| CC[C@H](NC(=O)[C@H](CC(C)C)NC(=O)[C@H](CC(N)=O)NC(=O)[C@@H](NC(=O)[C@H](CCC(=O)O)NC(=O)[C@H](CO)NC(=O)[C@@H](N)[C@@H](C)CC)C(C)C)C(=O)N[C@@H](C)C(=O)N[C@@H](CCC(=O)O)C(=O)N[C@@H](Cc1ccccc1)C(=O)N[C@@H](CCCNC(=N)N)C(=O)N[C@@H](Cc1cnc[nH]1)C(N)=O (H-ISEVNL[Abu]AEFRH-NH2) | Active | 0.585 |
| CCC[C@H](NC(=O)[C@H](CO)NC(=O)[C@@H](N)[C@@H](C)CC)C(=O)N[C@H](C(=O)N[C@@H](CC(N)=O)C(=O)N[C@@H](CC(C)C)C(=O)N[C@@H](CC(=O)O)C(=O)N[C@@H](C)C(=O)N[C@@H](CCC(=O)O)C(=O)N[C@@H](Cc1ccccc1)C(=O)N[C@@H](CCCNC(=N)N)C(=O)N[C@@H](Cc1cnc[nH]1)C(N)=O)C(C)C (H-IS[Nva]VNLDAEFRH-NH2) |  | 0.567 |
| CC[C@H](C)[C@H](N)C(=O)N[C@@H](CO)C(=O)N[C@@H](CCC(=O)O)C(=O)N[C@H](C(=O)N[C@@H](CC(N)=O)C(=O)N[C@@H](CC(=O)O)C(=O)N[C@@H](CC(=O)O)C(=O)N[C@@H](C)C(=O)N[C@@H](CCC(=O)O)C(=O)N[C@@H](Cc1ccccc1)C(=O)N[C@@H](CCCNC(=N)N)C(=O)N[C@@H](Cc1cnc[nH]1)C(N)=O)C(C)C (H-ISEVNDDAEFRH-NH2) | Active |  |
| CC[C@H](C)[C@H](N)C(=O)N[C@@H](CO)C(=O)N[C@@H](CCC(=O)O)C(=O)N[C@H](C(=O)N[C@@H](CC(N)=O)C(=O)N[C@@H](CCSC)C(=O)N[C@@H](CC(=O)O)C(=O)N[C@@H](C)C(=O)N[C@@H](CCC(=O)O)C(=O)N[C@@H](Cc1ccccc1)C(=O)N[C@@H](CCCNC(=N)N)C(=O)N[C@@H](Cc1cnc[nH]1)C(N)=O)C(C)C (H-ISEVNMDAEFRH-NH2) | Active |  |
| CC[C@H](C)[C@H](N)C(=O)N[C@@H](CO)C(=O)N[C@@H](Cc1cccs1)C(=O)N[C@H](C(=O)N[C@@H](CC(N)=O)C(=O)N[C@@H](CC(C)C)C(=O)N[C@@H](CC(=O)O)C(=O)N[C@@H](C)C(=O)N[C@@H](CCC(=O)O)C(=O)N[C@@H](Cc1ccccc1)C(=O)N[C@@H](CCCNC(=N)N)C(=O)N[C@@H](Cc1cnc[nH]1)C(N)=O)C(C)C (H-IS[2Thi]VNLDAEFRH-NH2) |  | 0.591 |
| CC[C@H](C)[C@H](N)C(=O)N[C@@H](CO)C(=O)N[C@@H](CCC(=O)O)C(=O)N[C@H](C(=O)N[C@@H](CC(N)=O)C(=O)N[C@@H](CC(C)C)C(=O)N[C@@H](CC(=O)O)C(=O)N[C@@H](C)C(=O)N[C@@H](CCC(=O)O)C(=O)N[C@@H](Cc1ccccc1)C(=O)N[C@@H](CCCNC(=N)N)C(=O)N[C@@H](Cc1cnc[nH]1)C(N)=O)N1Cc2ccccc2C[C@H]1C(=O)O (H-ISE[X1]NLDAEFRH-NH2) |  | 0.599 |
| CC[C@H](C)[C@H](N)C(=O)N[C@@H](CO)C(=O)N[C@@H](CCC(=O)O)C(=O)N[C@H](C(=O)N[C@@H](Cc1cccs1)C(=O)N[C@@H](Cc1cccs1)C(=O)O)[C@@H](C)CC (H-ISEI[2Thi][2Thi]-OH) |  | 0.63 |
| CC[C@H](C)[C@H](N)C(=O)N[C@@H](CO)C(=O)N[C@@H](CCC(=O)O)C(=O)N[C@H](C(=O)N[C@@H](CCCNC(N)=O)C(=O)N[C@@H](CC(C)C)C(=O)N[C@@H](CC(=O)O)C(=O)N[C@@H](C)C(=O)N[C@@H](CCC(=O)O)C(=O)N[C@@H](Cc1ccccc1)C(=O)N[C@@H](CCCNC(=N)N)C(=O)N[C@@H](Cc1cnc[nH]1)C(N)=O)C(C)C (H-ISEV[Cit]LDAEFRH-NH2) |  | 0.482 |
| CC[C@H](C)[C@H](N)C(=O)N[C@@H](CO)C(=O)N[C@@H](CC(=O)O)C(=O)N[C@H](C(=O)N[C@@H](CC(N)=O)C(=O)N[C@@H](CC(C)C)C(=O)N[C@@H](CC(=O)O)C(=O)N[C@@H](C)C(=O)N[C@@H](CCC(=O)O)C(=O)N[C@@H](Cc1ccccc1)C(=O)N[C@@H](CCCNC(=N)N)C(=O)N[C@@H](Cc1cnc[nH]1)C(N)=O)C(C)C (H-ISDVNLDAEFRH-NH2) |  | 0.474 |
| CC[C@H](NC(=O)[C@H](CCC(=O)O)NC(=O)[C@H](CO)NC(=O)[C@@H](N)[C@@H](C)CC)C(=O)N[C@@H](CC(N)=O)C(=O)N[C@@H](CC(C)C)C(=O)N[C@@H](CC(=O)O)C(=O)N[C@@H](C)C(=O)N[C@@H](CCC(=O)O)C(=O)N[C@@H](Cc1ccccc1)C(=O)N[C@@H](CCCNC(=N)N)C(=O)N[C@@H](Cc1cnc[nH]1)C(N)=O (H-ISE[Abu]NLDAEFRH-NH2) |  | 0.47 |
| CC[C@H](C)[C@H](N)C(=O)N[C@@H](CO)C(=O)N[C@@H](CCC(=O)O)C(=O)N[C@H](C(=O)N[C@@H](CC(N)=O)C(=O)N[C@@H](CC(C)C)C(=O)N[C@@H](CC(=O)O)C(=O)N[C@@H](C)C(=O)N[C@@H](CCC(=O)O)C(=O)N[C@@H](Cc1ccccc1)C(=O)N[C@@H](CCCNC(=N)N)C(=O)N[C@@H](Cc1cnc[nH]1)C(N)=O)C(C)(C)C (H-ISE[Tle]NLDAEFRH-NH2) |  | 0.517 |
| CC[C@H](C)[C@H](N)C(=O)N[C@@H](CO)C(=O)N[C@@H](CCC(=O)O)C(=O)N[C@H](C(=O)N[C@@H](CC(N)=O)C(=O)N[C@@H](CC(C)C)C(=O)N[C@H](C(=O)N[C@@H](C)C(=O)N[C@@H](CCC(=O)O)C(=O)N[C@@H](Cc1ccccc1)C(=O)N[C@@H](CCCNC(=N)N)C(=O)N[C@@H](Cc1cnc[nH]1)C(N)=O)C(C)(C)C)C(C)C (H-ISEVNL[Tle]AEFRH-NH2) |  | 0.629 |
| CC[C@H](C)[C@H](N)C(=O)N[C@@H](CO)C(=O)N[C@@H](CCC(=O)O)C(=O)N[C@H](C(=O)N[C@H](C(=O)N[C@@H](CC(C)C)C(=O)N[C@@H](CC(=O)O)C(=O)N[C@@H](C)C(=O)N[C@@H](CCC(=O)O)C(=O)N[C@@H](Cc1ccccc1)C(=O)N[C@@H](CCCNC(=N)N)C(=O)N[C@@H](Cc1cnc[nH]1)C(N)=O)c1ccccc1)C(C)C (H-ISEV[Phg]LDAEFRH-NH2) |  | 0.541 |
